# Bioassay records from PubChem BioAssay.
# WT yeast gro inh – growth inhibition of WT yeast, mitochondrial fusion screen; 190,000 tested, 2.1% active; mitochondrial fusion phenotypic screen, WT strain; inhibition, % at 10 µM; in the data active = inhibition above about 58%; tested in S. cerevisiae
# p47phox inh – inhibitors of human p47phox binding | P14598 | p47phox/p22phox peptide binding, fluorescence polarization, 2 h | inhibition, % at 24.7 µM | 220,000 tested, 0.53% active | AID 1274;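 active = inhibition above about 30%, limit read from the data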
# Arbovirus inh – arbovirus infection inhibition | arbovirus infection cell-based antiviral screen | inhibition, % at 10 µM | 200,000 tested, 0.37% active; in the data active = inhibition above about 30%
# Hck Nef HTS – human Hck-Nef kinase inhibition; 220,000 tested, 0.68% active; P08631; Recombinant Hck-YEEI plus Nef, Z-Lyte FRET kinase assay; inhibition, % at 20 µM;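 active = Hck-Nef kinase inhibition above about 50%, limit read from the data; inactive = inhibition below that limit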
# Target sequence (P08631 whole entry, looked up): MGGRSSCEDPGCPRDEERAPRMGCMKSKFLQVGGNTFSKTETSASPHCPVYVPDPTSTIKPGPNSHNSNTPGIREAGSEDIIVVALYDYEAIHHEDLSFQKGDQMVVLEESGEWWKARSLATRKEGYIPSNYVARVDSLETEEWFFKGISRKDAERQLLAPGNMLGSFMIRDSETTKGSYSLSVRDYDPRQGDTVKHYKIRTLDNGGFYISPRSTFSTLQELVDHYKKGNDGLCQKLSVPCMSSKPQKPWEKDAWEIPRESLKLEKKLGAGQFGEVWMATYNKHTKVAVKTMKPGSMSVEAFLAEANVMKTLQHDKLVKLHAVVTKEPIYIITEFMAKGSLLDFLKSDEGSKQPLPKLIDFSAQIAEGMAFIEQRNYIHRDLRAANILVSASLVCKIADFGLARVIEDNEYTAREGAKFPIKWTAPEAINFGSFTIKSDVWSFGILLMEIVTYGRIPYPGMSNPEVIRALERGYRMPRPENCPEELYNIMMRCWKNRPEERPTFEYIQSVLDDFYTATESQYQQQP
# Biofilm kill mix – mixtures killing C. albicans biofilm; C. albicans biofilm persisters + clotrimazole, fluorescence viability; primary screen in compound mixtures of four per well; inhibition, % at 7.6 µM; 120,000 tested, 0.02% active;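 active = inhibition above 30.3% in the primary screen of four-compound pools, then above 30% when the compound was retested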;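 also: compounds exposed to preformed 24 h biofilms for 48 h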
#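 Test system: C. albicans CAF4-2 wild-type biofilms; buffer or medium: RPMI/MOPS medium, pH 7.0; schedule: 24 h biofilm formation, then 48 h compound exposure, 37 °C; detection: Alamar Blue fluorescence; measure: percent inhibition of biofilm viability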
# RAM network inh – inhibitors of the yeast RAM network | inhibition, % at 50 µM | 190,000 tested, 1.8% active | S. cerevisiae dse1pr::URA3 reporter, 5-FOA growth OD615, 2 d; analog-sensitive cbk1-as2 kinase mutant strain | AID 868;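 active = inhibition above a set limit, 3 SD over mean compound inhibition, cut at about 8.4% in these data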;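 also: inhibition rescues growth on 5-FOA so higher OD means more RAM inhibition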
# Hits are given with their value; n = inactive; x = not tested or not shown. Only some compounds are listed: those with a hit (about 4.6% of all), similar ones and a draw of the others.
SMILES,WT yeast gro inh,p47phox inh,Arbovirus inh,Hck Nef HTS,Biofilm kill mix,RAM network inh
Cc1cccc(Oc2coc3cc(OC(=O)c4cncc(Br)c4)ccc3c2=O)c1,n,87,n,n,n,n
CCc1cc2c(=O)nc3n(c2s1)Cc1ccccc1/C3=C(/O)c1ccccc1Cl,n,74,n,n,x,n
C(=N\Nc1nc(Nc2ccccc2)nc(N2CCCCC2)n1)/c1ccco1,69,135,n,n,n,n
C#CCNC(=O)C1=C[C@H](c2cn(C(C)=O)c3ccccc23)C[C@H](OCc2ccc(CO)cc2)O1,n,n,31,n,n,n
Nc1ccc(Sc2ccc([N+](=O)[O-])cc2)cc1,n,n,n,n,n,n
O=C1OC(c2cccs2)=N/C1=C/c1ccc(-c2cccc(C(=O)O)c2)o1,n,n,n,115.8,n,n
O=C(CN1CCN(c2ccccc2Cl)CC1)NC1CCCc2ccccc21 (centres undefined),n,n,n,n,n,n
O=C1c2ccccc2C(=O)c2cc(S(=O)(=O)Nc3ccccc3)ccc21,72,n,n,n,n,n
CN1CCC(=NOc2ccc([N+](=O)[O-])cc2)CC1,n,n,n,n,n,n
Cc1cccc2sc(N(CCCN(C)C)C(=O)COc3ccc(Cl)cc3)nc12,89.7,n,n,n,n,n
Cc1ccc(-c2nnc(-c3ccccc3)o2)cc1,n,n,n,n,n,n
Cc1c(Cc2ccccc2)c(=O)oc2c(CN(C)C)c(O)c(Cl)cc12,n,n,n,116,x,n
C=CCSC1=N/C(=C\c2sccc2C)C(=O)S1,n,n,n,n,x,9.4
CC12CC3(C)CC(C)(C1)CC(C(=O)NC(=S)NC(C)(C)C)(C2)C3,70.2,n,n,n,n,n
CC(=O)Nc1ccc(S(=O)(=O)Nc2nc3ccccc3nc2Nc2cccc(O)c2)cc1,x,n,x,n,n,x
COC(=O)c1ccccc1NC(=O)c1ccc(COc2ccccc2)o1,n,n,n,n,x,9.6
c1ccc(-c2cn(-c3ccccc3)c3ncnc(N4CCCCC4)c23)cc1,n,n,n,n,n,n
NC(=O)C1CCN(Cc2nc3ccccc3c(=O)[nH]2)CC1,n,33,n,n,x,n
COC(=O)c1ccccc1NC1=C/C(=N\S(=O)(=O)c2cccs2)c2ccccc2C1=O,61.8,182.6,n,n,x,n
CCOC(=O)c1c(NC(=S)Nc2ccc(OC)cc2)sc2c1CCC2,n,n,n,n,n,n
O=C(NCCN1CCOCC1)C1CCC(=O)N1Cc1ccccc1Cl (centres undefined),n,n,n,n,x,n
COc1ccc(C2=NN(CN3C(=O)C(=O)c4ccccc43)C(c3ccc(OC)cc3)C2)cc1 (centres undefined),n,n,n,n,n,n
CCOC(=O)c1c(C)nc2c(c(SC)nn2-c2ccccc2)c1N,n,n,n,n,x,n
O=C(C(Cc1ccccc1)n1cccc1)N1CCN(Cc2ccccc2)CC1 (centres undefined),n,n,n,n,x,n
CC1C/C(=C/c2ccccn2)C(=O)/C(=C/c2ccccn2)C1 (centres undefined),87,n,n,n,n,n
SMILES,WT yeast gro inh,p47phox inh,Arbovirus inh,Hck Nef HTS,Biofilm kill mix,RAM network inh
CC(C)c1ccccc1NC(=O)C1CN(S(=O)(=O)c2ccccc2)CCN1S(=O)(=O)c1ccccc1 (centres undefined),n,n,n,n,n,8.6
CCN(CC)C(=O)COC(=O)c1cc(-c2ccco2)nc2ccccc12,n,46,n,n,n,n
N#Cc1nc(-c2ccc(OCc3ccccc3)cc2)oc1N1CCC(C(N)=O)CC1,n,55,n,n,x,8.6
COC(c1ccccc1)c1nnc(CCC(=O)N(C)Cc2cccc(-n3cccn3)c2)o1 (centres undefined),n,n,n,n,n,n
O=c1[nH]c(Cn2nnc(-c3ccccc3)n2)nc2scc(-c3ccccc3)c12,n,n,n,n,x,n
O=C(Nc1ccc(F)cc1)C(c1ccccc1)N1CCN(C(=O)c2ccco2)CC1 (centres undefined),n,n,n,n,x,n
CC1C=CCC2C(=O)N(c3cc(Cl)ccc3O)C(=O)C12 (centres undefined),n,n,n,n,n,n
O=C(CC1SC(N2CCOCC2)=NC1=O)Nc1cc([N+](=O)[O-])ccc1Cl (centres undefined),n,n,n,n,n,n
Cc1ccccc1N=C(NOCc1ccc(Cl)cc1Cl)c1nonc1N,78,n,n,n,x,n
O=C(Nc1nc(-c2ccccc2)cs1)c1ccc(Br)o1,63,n,n,n,x,n
COC(=O)c1ccccc1NC(=O)CN1CCC(n2nnc3cc(F)ccc32)CC1,n,n,40,n,x,n
Cc1noc(C)c1COC(=O)COc1ccc(C#N)cc1,n,n,n,n,n,n
C#CCSc1ncc(S(=O)(=O)c2ccccc2)c(=O)[nH]1,n,n,30,n,n,n
Cc1noc(C)c1CSc1ncnc2ccccc12,n,n,n,n,x,n
Cn1cnc2c(N3CCCCC3)nccc21,n,n,n,n,x,n
COc1cccc(NC(=O)CSc2ncnc3c2cnn3Cc2ccccc2)c1,n,n,n,n,x,8.4
CCn1c(=N)n(CC(=O)c2cccc([N+](=O)[O-])c2)c2ccccc21,n,n,n,n,n,n
CCOC(=O)Cc1nnc2c(Nc3ccc(Cl)cc3)nc3nonc3n12,n,n,n,n,x,n
O=C(Nc1ncc(Cc2cccc(Cl)c2)s1)c1cccs1,81,n,n,n,x,n
Cc1ccc(-n2c(C)cc(C)c(C#N)c2=O)cc1,n,n,n,n,x,n
CCOC(=O)C1(Cc2cccc(OC)c2)CCN(Cc2cccc(OC)c2O)CC1,n,n,33.2,n,n,n
Cc1cccc(C)c1N1CCN(c2ccc3nnc(C(F)(F)F)n3n2)CC1,77.6,n,n,n,x,n
Cn1c(CNC(=O)c2ccccc2F)nnc1SCc1nc2ccccc2c(=O)[nH]1,n,n,n,n,n,n
COc1ccc(CCC(=O)Nc2sccc2C#N)cc1,n,n,n,59.3,n,n
CC1(C)CC2(CCO1)OC(=O)CC2C(=O)Nc1ccc(Cl)cc1[N+](=O)[O-] (centres undefined),x,n,x,n,n,x
